Data on five molecules can be found in ChEMBL document CHEMBL1147539, “Synthesis and biological evaluation of novel, selective, nonsteroidal glucocorticoid receptor antagonists” (Bioorg Med Chem Lett, 2004).

As a reminder, the IC50 is the point on the concentration scale where inhibition reaches its midpoint. Low values mean greater potency in that assay, high ones weaker potency in that assay.

One experiment has as its target T1, Progesterone receptor (Homo sapiens, UniProt P06401).
T1 sequence (P06401 whole entry): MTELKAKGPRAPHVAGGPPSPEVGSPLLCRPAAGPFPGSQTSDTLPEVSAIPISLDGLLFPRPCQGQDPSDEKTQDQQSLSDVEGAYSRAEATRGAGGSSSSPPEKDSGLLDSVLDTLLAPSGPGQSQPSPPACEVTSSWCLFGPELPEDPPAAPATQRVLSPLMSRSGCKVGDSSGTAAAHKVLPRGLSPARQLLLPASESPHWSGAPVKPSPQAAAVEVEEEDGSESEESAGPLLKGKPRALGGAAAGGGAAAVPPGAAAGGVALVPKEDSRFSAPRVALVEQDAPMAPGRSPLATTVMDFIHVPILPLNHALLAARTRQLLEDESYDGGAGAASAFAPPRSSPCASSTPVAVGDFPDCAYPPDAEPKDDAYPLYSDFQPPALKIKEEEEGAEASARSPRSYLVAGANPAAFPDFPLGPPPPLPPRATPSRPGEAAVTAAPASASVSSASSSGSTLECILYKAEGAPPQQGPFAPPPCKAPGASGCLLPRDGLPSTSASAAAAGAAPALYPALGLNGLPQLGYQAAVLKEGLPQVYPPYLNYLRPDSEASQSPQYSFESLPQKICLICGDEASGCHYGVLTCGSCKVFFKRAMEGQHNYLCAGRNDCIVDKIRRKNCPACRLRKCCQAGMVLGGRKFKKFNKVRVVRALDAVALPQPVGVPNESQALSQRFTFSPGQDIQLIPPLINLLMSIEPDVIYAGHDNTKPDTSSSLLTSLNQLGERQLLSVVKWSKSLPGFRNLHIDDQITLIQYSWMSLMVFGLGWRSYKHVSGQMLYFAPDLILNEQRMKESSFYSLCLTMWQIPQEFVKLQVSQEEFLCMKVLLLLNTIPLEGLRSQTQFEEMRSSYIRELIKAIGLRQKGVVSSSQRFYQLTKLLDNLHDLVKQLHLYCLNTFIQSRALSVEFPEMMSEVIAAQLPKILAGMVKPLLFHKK
The experiment in a line: Displacement of [3H]progesterone from human Progesterone receptor. An outline of the steps: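 Human steroid receptor (PR, MR, AR, ERα) binding measured by radioligand displacement, with IC50s determined in duplicate. Values without a range come from a single experiment, and values with a range are geometric means of repeat experiments.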

The target in experiment [1] is T2, Glucocorticoid receptor (Homo sapiens, UniProt P04150).
T2 sequence (P04150 whole entry): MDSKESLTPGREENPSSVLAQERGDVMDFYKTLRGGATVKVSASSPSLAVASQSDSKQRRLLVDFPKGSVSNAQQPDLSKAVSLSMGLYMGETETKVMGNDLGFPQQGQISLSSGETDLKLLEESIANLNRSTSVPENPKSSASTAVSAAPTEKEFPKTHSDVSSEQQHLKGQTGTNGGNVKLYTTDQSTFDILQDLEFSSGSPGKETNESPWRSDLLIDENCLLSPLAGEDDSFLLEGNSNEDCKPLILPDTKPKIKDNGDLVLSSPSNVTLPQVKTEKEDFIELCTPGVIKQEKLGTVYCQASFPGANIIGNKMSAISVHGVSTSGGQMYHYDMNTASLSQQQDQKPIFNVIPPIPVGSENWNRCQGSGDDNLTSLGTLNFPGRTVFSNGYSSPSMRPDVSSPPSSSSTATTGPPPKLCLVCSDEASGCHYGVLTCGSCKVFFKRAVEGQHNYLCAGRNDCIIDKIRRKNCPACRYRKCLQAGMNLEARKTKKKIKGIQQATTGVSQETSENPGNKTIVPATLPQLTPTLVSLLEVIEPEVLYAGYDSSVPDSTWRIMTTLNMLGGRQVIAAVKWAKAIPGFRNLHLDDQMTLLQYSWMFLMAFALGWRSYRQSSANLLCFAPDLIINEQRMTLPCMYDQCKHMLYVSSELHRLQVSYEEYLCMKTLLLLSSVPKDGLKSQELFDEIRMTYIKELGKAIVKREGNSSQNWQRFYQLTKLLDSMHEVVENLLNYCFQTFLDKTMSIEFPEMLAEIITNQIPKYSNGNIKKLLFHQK

Experiment [2] deals with T2, Glucocorticoid receptor. As to the kind of experiment: Effect on human Glucocorticoid receptor (GR) in a whole cell assay to measure functional cellular GR-antagonism (GRAF).
For experiment [3], the target named is T2, Glucocorticoid receptor. The experiment in a line: Displacement of [3H]dexamethasone from human Glucocorticoid receptor (GR); Value ranges from 3-4 nM. An outline of the steps:
(§1)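 Binding to human GR; IC50 reported as the geometric mean of two experiments (three for some values), each run in duplicate, with the range of the experiments given.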
A general note: Loss of bound radioactivity is the signal in a displacement assay; it reports binding, not function.

Experiment [4] addresses T2, Glucocorticoid receptor. The experiment in a line: Displacement of [3H]dexamethasone from human Glucocorticoid receptor (GR); […].
The target of experiment [5] is T2, Glucocorticoid receptor. The experiment in a line: Displacement of [3H]dexamethasone from human Glucocorticoid receptor (GR); Value ranges from 6-7 nM. An outline of the steps: as §1
The target in experiment [6] is T2, Glucocorticoid receptor. The experiment in a line: Displacement of [3H]dexamethasone from human Glucocorticoid receptor (GR); Value ranges from 70-92 nM.

In the case of `COc1cccc2c1-c1ccc(NS(C)(=O)=O)cc1C(c1cccs1)O2` (stereo not drawn), the IC50 at Progesterone receptor worked out at 450 nM; against Glucocorticoid receptor [1], 7 nM; on Glucocorticoid receptor [2], 66 nM.
`COc1cccc2c1-c1ccc(NS(C)(=O)=O)cc1C(c1cccc(F)c1)O2` (stereo not drawn): the IC50 was found to be 476 nM at Progesterone receptor, 76 nM against Glucocorticoid receptor [2] and 3 nM at Glucocorticoid receptor [3].
Consider `COc1cccc2c1-c1ccc(NS(C)(=O)=O)cc1C(c1ccc(F)cc1)O2` (stereo not drawn), for which the figures for the IC50 on Progesterone receptor and on Glucocorticoid receptor [4] were 1160 nM and 29 nM, respectively.
As for `COc1cccc2c1-c1ccc(NS(C)(=O)=O)cc1C(c1ccc(C)cc1)O2` (stereo not drawn), the 50% inhibitory concentration (IC50) at Progesterone receptor is 673 nM; on Glucocorticoid receptor [5] it was 7 nM.
In the case of `CCOc1cccc2c1-c1ccc(NS(C)(=O)=O)cc1C(c1ccccc1)O2` (stereo not drawn), the half-maximal inhibitory concentration (IC50) was 81 nM on Glucocorticoid receptor [6], 6900 nM on Progesterone receptor and 308 nM against Glucocorticoid receptor [2].
